The source made the active and inactive calls. The calls are words filed in the database; no cut-off is given here.
Experiments:
[1] = biological target: Secreted effector protein (Yersinia pestis, UniProt O68720); test: Inhibition of Yersinia pestis outer protein H expressed in Escherichia coli after 15 to 20 mins
Procedure, shortened: (§1)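 YopH PTPase domain (residues 164–468) expressed in E. coli. Buffer: 25 mM HEPES pH 7.0–7.6, 50 mM NaCl, 2.5 mM EDTA, 5 mM DTT plus 1 mM fresh DTT, with BSA, no detergent. Inhibitor DMSO dilutions ran 400 to 0.032 μM. Substrate was pNPP (10 mM stock), incubated 25 °C for 15–20 min. pNPP hydrolysis was measured colorimetrically and IC50 came from a Boltzmann sigmoidal fit.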

Yersinia pestis = test: Antimicrobial activity against pgm, pla deficient Yersinia pestis CO92 infected in human peripheral blood monocytes assessed as inhibition of intracellular bacterial growth at 10 uM after 16 hrs; type: functional, organism-based
[2] = biological target: Dual specificity protein phosphatase 14 (Homo sapiens, UniProt O95147); test: Inhibition of human DUSP14
Sequence of Dual specificity protein phosphatase 14 (O95147 whole entry, the tested form may be a part): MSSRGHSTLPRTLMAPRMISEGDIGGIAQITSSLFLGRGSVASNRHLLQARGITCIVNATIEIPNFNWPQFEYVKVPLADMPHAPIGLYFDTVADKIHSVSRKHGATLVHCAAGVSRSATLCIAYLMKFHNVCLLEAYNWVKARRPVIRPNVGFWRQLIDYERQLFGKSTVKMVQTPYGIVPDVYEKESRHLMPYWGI
Procedure, shortened: (§2)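 Recombinant phosphatases: Variola major VH1, human DUSP-14, and catalytic domains of DUSP-22, PTP1B and LAR. Each was assayed by the same spectrophotometric pNPP hydrolysis method as YopH (HEPES pH 7.0–7.6, NaCl, EDTA, DTT, BSA buffer; 25 °C, 15–20 min). IC50 came from a Boltzmann sigmoidal fit.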

[3] = Inhibition of Variola major virus phosphatase VH1; procedure, shortened: as §2
[4] = biological target: Secreted effector protein (Yersinia pestis) (UniProt O68720); test: Inhibition of Yersinia pestis outer protein H expressed in Escherichia coli after 15 to 20 mins in absence of 0.01% TX-100; procedure, shortened: as §1
J774 = test: Cytotoxicity against mouse J774 cells assessed as cell viability by measuring ATP level at < 100 uM after 40 hrs; type: cell-based; settings: j774, 40 h
Procedure, shortened: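 J774 mouse macrophages, 5 × 10^5 cells/well, in Eagle's MEM with 4 mM L-glutamine, 4500 mg/L glucose and 7.5% FBS, at 37 °C, 5% CO2. Compound was diluted from a 10 mM DMSO stock to final 0.1–100 μM (1% DMSO in all wells) and cells were cultured 40 h. Viability was read as cellular ATP content.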

[5] = biological target: Tyrosine-protein phosphatase non-receptor type 1 (Homo sapiens, UniProt P18031); test: Inhibition of human PTP1B; procedure, shortened: as §2
Sequence of Tyrosine-protein phosphatase non-receptor type 1 (P18031 whole entry): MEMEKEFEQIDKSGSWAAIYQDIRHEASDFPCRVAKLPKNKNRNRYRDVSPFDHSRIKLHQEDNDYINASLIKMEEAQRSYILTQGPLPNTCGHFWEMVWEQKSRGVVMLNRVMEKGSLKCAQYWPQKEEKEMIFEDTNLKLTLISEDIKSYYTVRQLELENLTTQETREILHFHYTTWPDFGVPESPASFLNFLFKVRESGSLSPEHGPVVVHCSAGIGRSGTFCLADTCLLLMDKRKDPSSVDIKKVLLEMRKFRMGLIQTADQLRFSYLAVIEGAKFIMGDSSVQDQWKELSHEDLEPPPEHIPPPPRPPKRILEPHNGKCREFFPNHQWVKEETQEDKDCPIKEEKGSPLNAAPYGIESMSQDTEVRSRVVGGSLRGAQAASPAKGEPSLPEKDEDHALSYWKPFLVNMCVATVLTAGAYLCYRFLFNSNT

[6] = biological target: Dual specificity protein phosphatase 22 (Homo sapiens, UniProt Q9NRW4); test: Inhibition of human DUSP22; procedure, shortened: as §2
Sequence of Dual specificity protein phosphatase 22 (Q9NRW4 whole entry): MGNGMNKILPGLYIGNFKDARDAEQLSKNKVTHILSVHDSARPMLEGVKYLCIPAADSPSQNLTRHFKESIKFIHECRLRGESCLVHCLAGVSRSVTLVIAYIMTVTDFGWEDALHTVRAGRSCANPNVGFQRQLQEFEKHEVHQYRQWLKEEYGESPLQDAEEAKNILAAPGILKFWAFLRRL

[7] = biological target: Receptor-type tyrosine-protein phosphatase F (Homo sapiens, UniProt P10586); test: Inhibition of human leukocyte antigen related phosphatase; procedure, shortened: as §2
Sequence of Receptor-type tyrosine-protein phosphatase F (P10586 whole entry): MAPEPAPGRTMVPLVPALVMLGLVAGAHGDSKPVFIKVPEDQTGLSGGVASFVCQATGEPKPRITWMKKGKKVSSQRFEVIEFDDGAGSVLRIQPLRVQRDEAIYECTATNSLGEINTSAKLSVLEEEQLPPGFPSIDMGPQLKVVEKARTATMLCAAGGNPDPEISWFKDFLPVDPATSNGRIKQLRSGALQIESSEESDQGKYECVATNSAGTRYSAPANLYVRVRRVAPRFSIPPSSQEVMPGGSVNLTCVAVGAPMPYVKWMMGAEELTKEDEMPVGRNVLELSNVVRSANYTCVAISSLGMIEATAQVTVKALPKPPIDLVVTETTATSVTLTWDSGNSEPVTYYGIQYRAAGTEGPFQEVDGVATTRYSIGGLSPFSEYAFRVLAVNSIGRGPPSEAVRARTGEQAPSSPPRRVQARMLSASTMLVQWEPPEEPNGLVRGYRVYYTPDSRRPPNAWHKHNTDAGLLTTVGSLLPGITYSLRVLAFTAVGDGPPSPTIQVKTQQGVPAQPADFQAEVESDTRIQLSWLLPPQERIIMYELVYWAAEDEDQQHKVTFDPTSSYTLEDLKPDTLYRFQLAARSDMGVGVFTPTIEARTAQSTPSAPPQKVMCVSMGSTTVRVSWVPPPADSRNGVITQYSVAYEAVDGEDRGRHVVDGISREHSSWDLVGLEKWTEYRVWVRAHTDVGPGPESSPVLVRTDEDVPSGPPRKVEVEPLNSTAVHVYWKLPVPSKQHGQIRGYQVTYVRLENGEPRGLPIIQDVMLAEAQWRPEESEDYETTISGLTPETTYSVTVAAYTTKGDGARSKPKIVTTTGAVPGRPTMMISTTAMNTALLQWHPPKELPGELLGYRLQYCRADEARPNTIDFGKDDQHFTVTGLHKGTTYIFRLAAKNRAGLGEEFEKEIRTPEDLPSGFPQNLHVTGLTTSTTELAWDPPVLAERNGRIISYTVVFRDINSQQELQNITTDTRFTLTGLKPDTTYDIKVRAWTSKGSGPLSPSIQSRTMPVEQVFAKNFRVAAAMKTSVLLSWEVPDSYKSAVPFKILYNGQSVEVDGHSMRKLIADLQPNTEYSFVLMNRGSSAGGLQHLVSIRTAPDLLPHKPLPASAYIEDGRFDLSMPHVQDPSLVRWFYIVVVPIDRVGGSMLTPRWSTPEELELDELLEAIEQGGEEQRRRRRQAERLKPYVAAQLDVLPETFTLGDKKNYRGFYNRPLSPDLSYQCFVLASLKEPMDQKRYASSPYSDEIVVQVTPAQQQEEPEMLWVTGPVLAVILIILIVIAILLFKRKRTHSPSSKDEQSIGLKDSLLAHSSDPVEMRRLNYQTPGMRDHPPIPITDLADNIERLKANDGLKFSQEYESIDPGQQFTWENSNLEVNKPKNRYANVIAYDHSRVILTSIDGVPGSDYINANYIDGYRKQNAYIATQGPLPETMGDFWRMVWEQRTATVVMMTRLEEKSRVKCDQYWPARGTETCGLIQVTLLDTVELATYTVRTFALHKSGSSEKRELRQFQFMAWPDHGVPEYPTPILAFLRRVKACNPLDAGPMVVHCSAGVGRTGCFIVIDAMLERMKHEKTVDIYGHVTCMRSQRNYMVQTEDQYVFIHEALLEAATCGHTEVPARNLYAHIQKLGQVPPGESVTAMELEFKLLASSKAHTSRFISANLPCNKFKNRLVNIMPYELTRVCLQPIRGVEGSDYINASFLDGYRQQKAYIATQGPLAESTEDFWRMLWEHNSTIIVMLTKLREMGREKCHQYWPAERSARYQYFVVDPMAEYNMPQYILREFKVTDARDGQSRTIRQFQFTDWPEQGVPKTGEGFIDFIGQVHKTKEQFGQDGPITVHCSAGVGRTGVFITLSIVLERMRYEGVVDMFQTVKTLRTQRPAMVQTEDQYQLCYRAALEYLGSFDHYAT

[8] = biological target: Secreted effector protein (Yersinia pestis) (UniProt O68720); test: Inhibition of Yersinia pestis outer protein H expressed in Escherichia coli after 15 to 20 mins in presence of 0.01% TX-100
Procedure, shortened: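 YopH PTPase domain (residues 164–468, E. coli-expressed) run in a parallel independent pNPP hydrolysis assay with 0.01% Triton X-100 added. Buffer: 25 mM HEPES pH 7.0–7.6, 50 mM NaCl, 2.5 mM EDTA, DTT, BSA. Inhibitor DMSO dilutions ran 400 to 0.032 μM, incubated 25 °C for 15–20 min. IC50 came from a Boltzmann sigmoidal fit.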

[9] = substrate: NOCc1ccc(OP(=O)(O)O)c([N+](=O)[O-])c1; settings: Yersinia pestis
[10] = substrate: NOCc1cc(OP(=O)(O)O)ccc1[N+](=O)[O-]; settings: Yersinia pestis
[11] = substrate: CC(C)(C)c1ccc(OP(=O)(O)O)c([N+](=O)[O-])c1; settings: Yersinia pestis
[12] = substrate: O=[N+]([O-])c1cc(-c2ccccc2)ccc1OP(=O)(O)O; settings: Yersinia pestis
[13] = substrate: Cc1cccc([N+](=O)[O-])c1OP(=O)(O)O; settings: Yersinia pestis
[14] = substrate: O=[N+]([O-])c1ccc(OP(=O)(O)O)cc1-c1ccccc1; settings: Yersinia pestis
[15] = substrate: O=[N+]([O-])c1ccc(OP(=O)(O)O)cc1; settings: Yersinia pestis
[16] = substrate: O=[N+]([O-])c1cccc(C2CCCCC2)c1OP(=O)(O)O; settings: Yersinia pestis
[17] = substrate: C/C=N/OCc1cc(OP(=O)(O)O)ccc1[N+](=O)[O-]; settings: Yersinia pestis
[18] = substrate: Cc1cc([N+](=O)[O-])ccc1OP(=O)(O)O; settings: Yersinia pestis
[19] = substrate: CC(C)(C)c1cc(OP(=O)(O)O)ccc1[N+](=O)[O-]; settings: Yersinia pestis
[20] = substrate: O=[N+]([O-])c1ccc(OP(=O)(O)O)c(C2CCCCC2)c1; settings: Yersinia pestis

Cc1ccc(/C=N/OCc2ccc(-c3cccc(C(F)(F)P(=O)(O)O)c3)cc2)o1
IC50 [1]: 910 nM

O=P(O)(O)C(F)(F)c1cccc(-c2ccc(CO/N=C/c3ccoc3)cc2)c1
IC50 [1]: 3690 nM

GENTAMICIN
inhibition (Yersinia pestis): Active

O=P(O)(O)C(F)(F)c1cccc(-c2ccc(CO/N=C/c3ccc(CO)o3)cc2)c1
IC50 [1]: 730 nM

O=C(O)c1ccc(/C=N/OCc2ccc(-c3cccc(C(F)(F)P(=O)(O)O)c3)cc2)o1
inhibition (Yersinia pestis): Active | IC50 [2]: > 400000 nM | IC50 [3]: > 400000 nM | inhibition [4]: Active | Activity (J774): Non-toxic | IC50 [1]: 190 nM | IC50 [5]: 2230 nM | IC50 [6]: > 400000 nM | IC50 [7]: > 400000 nM | inhibition [8]: Active

O=P(O)(O)C(F)(F)c1cccc(-c2ccc(CO/N=C/c3ccco3)cc2)c1
IC50 [1]: 1200 nM

B1: Secreted effector protein (Yersinia pestis), O68720 (protein)
chain: MNLSLSDLHRQVSRLVQQESGDCTGKLRGNVAANKETTFQGLTIASGARESEKVFAQTVLSHVANVVLTQEDTAKLLQSTVKHNLNNYDLRSVGNGNSVLVSLRSDQMTLQDAKVLLEAALRQESGARGHVSSHSHSALHAPGTPVREGLRSHLDPRTPPLPPRERPHTSGHHGAGEARATAPSTVSPYGPEARAELSSRLTTLRNTLAPATNDPRYLQACGGEKLNRFRDIQCCRQTAVRADLNANYIQVGNTRTIACQYPLQSQLESHFRMLAENRTPVLAVLASSSEIANQRFGMPDYFRQSGTYGSITVESKMTQQVGLGDGIMADMYTLTIREAGQKTISVPVVHVGNWPDQTAVSSEVTKALASLVDQTAETKRNMYESKGSSAVGDDSKLRPVIHCRAGVGRTAQLIGAMCMNDSRNSQLSVEDMVSQMRVQRNGIMVQKDEQLDVLIKLAEGQGRPLLNS
Km [9]: 1130 µM | Km [10]: 410 µM | Km [11]: 470 µM | Km [12]: 150 µM | Km [13]: Not Active | Km [14]: 80 µM | Km [15]: 600 µM | Km [16]: Not Active | Km [17]: 170 µM | Km [18]: 650 µM | Km [19]: 1140 µM | Km [20]: 260 µM

— ChEMBL document CHEMBL1765042, “Utilization of nitrophenylphosphates and oxime-based ligation for the development of nanomolar affinity inhibitors of the Yersinia pestis outer protein H (YopH) phosphatase” (J Med Chem, 2011)
